We go through one molecule from publication PMC5148661 (ACS infectious diseases, 2016).

Read-outs that look alike come from different tables or passages of the source.

For one data set, the target named is Minipig DHODH (Sus scrofa, UniProt F1S3B0). Put plainly: DHODH inhibition, DCIP-based assay. In kind it is biochemical.
A short description of data set [1]: metabolic stability in liver microsomes. The data set is classed as in vitro ADME. The settings on record: dog. A general note: Microsomes from liver hold many membrane-bound enzymes, among them those of drug oxidation.
For data set [2], the system named is P. falciparum Dd2 isolates selected for resistance to DSM265. Put plainly: activity on DSM265-selected resistant lines. The data set is classed as cell-based. The settings on record: G181C PfDHODH mutant line and 3-fold DHODH gene amplification line.
The next data set deals with Na_V1.5 channel (Homo sapiens, UniProt Q14524). Put plainly: Na_V1.5 channel assay. The data set is classed as cell-based. A digest of the protocol:
(§1)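 Channel activity measured by IonWorks automated patch-clamp electrophysiology at a contract lab.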

A further data set concerns CYP isoforms. In words: cytochrome P450 inhibition, other isoforms and time-dependent inhibition. In kind it is in vitro ADME. The settings on record: 20 μM. The method, boiled down:
(§2)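 Reversible inhibition of human CYP isoforms tested with isoform-specific probe substrates. Time-dependent (mechanism-based) inhibition was also assessed.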

Data set [3] concerns CYP isoforms (all isoforms tested). The description is as above. The data set is classed as in vitro ADME. The method, boiled down: as §2
Another data set deals with Caco-2 cell monolayers. Put plainly: Caco-2 cell permeability. In kind it is in vitro ADME. To be noted: both directions. For orientation: Passage across Caco-2 layers is used to estimate intestinal permeability.
The next data set concerns the target Dog DHODH (Canis lupus familiaris, UniProt A0A8I3MWX2). Put plainly: DHODH inhibition, DCIP-based assay. In kind it is biochemical.
In data set [4] the test system is P. falciparum field isolates. In words: ex vivo 48 h schizont maturation assay. The data set is classed as cell-based. The settings on record: Plasmodium falciparum, read-out: unbound EC50. The method, boiled down:
(§3)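 Field isolates came from patients at malaria clinics in Timika, Papua, Indonesia, and were tested in a 48 h schizont maturation assay adapted from the WHO microtest at 2% hematocrit. P. falciparum was run in RPMI 1640 with 10% AB+ human serum. P. vivax was run in McCoy's 5A with 20% AB+ human serum.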

A short description of data set [5]: pharmacokinetics after IV and oral dosing. In kind it is in vivo, rats. The method, boiled down:
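Single IV and oral doses were given. Mice and rats received about 2 mg/kg IV and 5–50 mg/kg orally, with blood sampled over 30–48 h from 2 mice per time point or 2 rats. Dogs received 1 mg/kg by each route (n=3). Plasma was separated by centrifugation and assayed by LC/MS, and parameters were derived non-compartmentally.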

Another data set deals with CYP2D6 (Homo sapiens, UniProt P10635). In words: reversible cytochrome P450 inhibition. In kind it is in vitro ADME. A digest of the protocol: as §2
For the next data set, the system named is P. vivax field isolates. In words: ex vivo 48 h schizont maturation assay. In kind it is cell-based. The method, boiled down:
as §3

For another data set, the target named is Ca_1.2 channel (Homo sapiens, UniProt Q13936). Put plainly: Ca_1.2 channel assay. In kind it is cell-based. A digest of the protocol: as §1
In data set [6] the test system is P. falciparum 3D7A parasites. Put plainly: in vitro kill rate. In kind it is cell-based. To be noted: for EC50: Plasmodium falciparum, 3D7, 48 h.

Dog DHODH, sequence (A0A8I3MWX2 1-406): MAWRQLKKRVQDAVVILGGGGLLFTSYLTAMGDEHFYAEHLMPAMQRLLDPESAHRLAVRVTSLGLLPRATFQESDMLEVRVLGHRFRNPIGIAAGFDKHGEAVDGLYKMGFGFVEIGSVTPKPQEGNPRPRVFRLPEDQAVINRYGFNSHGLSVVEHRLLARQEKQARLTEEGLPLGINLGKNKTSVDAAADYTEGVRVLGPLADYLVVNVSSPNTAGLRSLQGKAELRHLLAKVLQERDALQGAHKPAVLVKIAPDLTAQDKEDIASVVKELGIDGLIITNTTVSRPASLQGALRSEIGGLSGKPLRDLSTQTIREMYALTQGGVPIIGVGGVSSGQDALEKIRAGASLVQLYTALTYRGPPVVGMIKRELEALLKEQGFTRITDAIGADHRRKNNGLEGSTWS
Na_V1.5 channel, sequence (Q14524 whole entry): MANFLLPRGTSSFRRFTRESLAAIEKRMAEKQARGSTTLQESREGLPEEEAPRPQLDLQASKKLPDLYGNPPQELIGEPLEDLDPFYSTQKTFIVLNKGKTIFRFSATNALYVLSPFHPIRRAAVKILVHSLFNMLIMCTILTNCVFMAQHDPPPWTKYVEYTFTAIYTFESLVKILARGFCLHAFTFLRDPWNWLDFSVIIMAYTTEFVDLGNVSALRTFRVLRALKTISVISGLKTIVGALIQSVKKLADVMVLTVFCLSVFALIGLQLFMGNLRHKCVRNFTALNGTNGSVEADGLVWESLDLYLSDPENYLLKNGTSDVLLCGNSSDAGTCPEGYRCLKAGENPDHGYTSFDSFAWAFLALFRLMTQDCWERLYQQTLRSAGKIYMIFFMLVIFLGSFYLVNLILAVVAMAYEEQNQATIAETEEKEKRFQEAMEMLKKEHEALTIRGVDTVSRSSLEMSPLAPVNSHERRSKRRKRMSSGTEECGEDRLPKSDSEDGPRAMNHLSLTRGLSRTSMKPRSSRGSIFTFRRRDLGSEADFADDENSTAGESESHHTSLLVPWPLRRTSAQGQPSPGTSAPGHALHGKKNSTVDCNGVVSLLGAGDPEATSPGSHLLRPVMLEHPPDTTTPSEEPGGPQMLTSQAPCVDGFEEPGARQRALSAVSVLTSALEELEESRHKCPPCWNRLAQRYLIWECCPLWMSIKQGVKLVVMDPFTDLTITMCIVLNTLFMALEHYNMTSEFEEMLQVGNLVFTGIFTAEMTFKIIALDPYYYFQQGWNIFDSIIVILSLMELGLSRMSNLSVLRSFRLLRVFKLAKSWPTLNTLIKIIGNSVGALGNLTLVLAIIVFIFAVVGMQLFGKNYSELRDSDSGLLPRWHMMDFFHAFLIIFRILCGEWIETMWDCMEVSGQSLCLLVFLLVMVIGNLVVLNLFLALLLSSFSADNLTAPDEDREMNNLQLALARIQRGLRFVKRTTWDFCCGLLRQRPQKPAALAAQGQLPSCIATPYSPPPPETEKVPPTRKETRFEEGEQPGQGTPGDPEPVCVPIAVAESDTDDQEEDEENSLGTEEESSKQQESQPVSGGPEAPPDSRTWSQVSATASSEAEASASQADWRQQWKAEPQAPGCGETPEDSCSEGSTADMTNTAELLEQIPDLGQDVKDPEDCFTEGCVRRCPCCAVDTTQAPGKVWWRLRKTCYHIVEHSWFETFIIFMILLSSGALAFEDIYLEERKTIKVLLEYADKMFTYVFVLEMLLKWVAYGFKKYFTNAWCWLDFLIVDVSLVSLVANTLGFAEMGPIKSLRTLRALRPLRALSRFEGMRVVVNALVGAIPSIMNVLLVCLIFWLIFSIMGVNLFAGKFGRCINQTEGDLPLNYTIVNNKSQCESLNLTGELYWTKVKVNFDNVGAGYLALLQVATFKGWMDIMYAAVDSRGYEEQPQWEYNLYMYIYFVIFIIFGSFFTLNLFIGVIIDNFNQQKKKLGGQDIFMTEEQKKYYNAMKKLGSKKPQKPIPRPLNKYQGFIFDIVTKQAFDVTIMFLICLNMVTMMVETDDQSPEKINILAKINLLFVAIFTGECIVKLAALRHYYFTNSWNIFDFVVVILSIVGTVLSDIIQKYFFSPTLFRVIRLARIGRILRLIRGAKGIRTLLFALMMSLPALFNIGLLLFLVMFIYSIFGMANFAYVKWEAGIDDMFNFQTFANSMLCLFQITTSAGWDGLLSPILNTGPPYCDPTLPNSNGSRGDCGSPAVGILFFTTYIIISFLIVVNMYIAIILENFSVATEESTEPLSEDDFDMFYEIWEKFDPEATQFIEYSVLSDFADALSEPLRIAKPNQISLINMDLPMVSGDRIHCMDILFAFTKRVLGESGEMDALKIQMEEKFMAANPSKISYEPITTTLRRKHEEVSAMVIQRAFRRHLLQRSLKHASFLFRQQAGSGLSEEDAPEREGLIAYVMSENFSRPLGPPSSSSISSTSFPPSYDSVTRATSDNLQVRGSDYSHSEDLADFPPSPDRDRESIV
Minipig DHODH, sequence (F1S3B0 1-395): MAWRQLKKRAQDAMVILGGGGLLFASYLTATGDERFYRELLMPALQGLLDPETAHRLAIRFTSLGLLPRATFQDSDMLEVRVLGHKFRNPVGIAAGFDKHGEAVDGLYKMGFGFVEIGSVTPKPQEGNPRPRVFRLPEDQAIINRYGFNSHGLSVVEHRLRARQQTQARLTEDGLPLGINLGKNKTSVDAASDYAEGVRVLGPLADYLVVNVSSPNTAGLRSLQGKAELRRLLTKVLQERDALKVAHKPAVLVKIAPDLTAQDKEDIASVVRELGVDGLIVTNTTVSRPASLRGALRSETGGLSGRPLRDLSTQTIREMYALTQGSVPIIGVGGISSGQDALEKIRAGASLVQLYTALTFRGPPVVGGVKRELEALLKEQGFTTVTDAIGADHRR
CYP2D6, sequence (P10635 whole entry): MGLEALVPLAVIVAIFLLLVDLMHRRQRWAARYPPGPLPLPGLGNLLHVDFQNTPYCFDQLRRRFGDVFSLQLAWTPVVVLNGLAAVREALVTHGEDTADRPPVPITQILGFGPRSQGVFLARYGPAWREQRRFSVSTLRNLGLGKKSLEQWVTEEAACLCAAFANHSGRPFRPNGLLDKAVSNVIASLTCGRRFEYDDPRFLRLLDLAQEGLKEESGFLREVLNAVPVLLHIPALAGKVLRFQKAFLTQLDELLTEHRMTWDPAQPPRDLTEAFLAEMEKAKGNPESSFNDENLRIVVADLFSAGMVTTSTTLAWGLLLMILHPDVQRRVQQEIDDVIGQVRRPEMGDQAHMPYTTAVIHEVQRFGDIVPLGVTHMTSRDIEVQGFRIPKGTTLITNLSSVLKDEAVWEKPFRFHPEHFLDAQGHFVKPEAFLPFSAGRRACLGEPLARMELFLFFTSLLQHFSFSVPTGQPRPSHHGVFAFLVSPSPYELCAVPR

In general, IC50 refers to the concentration that gives 50% inhibition. A low value points to inhibition by little substance. A word on the microsomal CLint: it is the rate of metabolic loss divided by the concentration. A word on the EC50: it is the concentration needed to bring the measured effect to its halfway point. The term half-life denotes the time needed for the level to fall by half in the phase considered. The low end stands for rapid decline, the high end for slow decline. In general, Tmax refers to the time from dosing to the highest level. Usually bioavailability stands for dose-corrected exposure relative to a reference, in per cent. Usually inhibition stands for the share of the control response that was lost under treatment. A high value points to strong suppression. Consider `Cc1cc(Nc2ccc(C(F)(F)F)nc2)n2nc(C(C)(F)F)nc2n1` [DSM421, 2-(1,1-Difluoroethyl)-5-methyl-N-(6-(trifluoromethyl)pyridin-3-yl)-[1,2,4]triazolo[1,5-a]pyrimidin-7-amine], for which the IC50 on Minipig DHODH was greater than 100000 nM; in data set [3] it was greater than 20000 nM; against Dog DHODH, 35000 nM. In addition, the microsomal CLint at 1 μM in data set [1] is less than 7 µL/min/mg. The “cross resistance on DSM265-resistant Dd2 lines” value in [2] was “shares cross resistance with DSM265”. At Na_V1.5 channel, the “activity on Na_V1.5 channel” value was “no activity”. Besides, the “inhibition of the other CYP isoforms” value in the data set with CYP isoforms is recorded as “no measurable inhibition”. Also, in the data set with Caco-2 cell monolayers, the “permeability across Caco-2 cell monolayers” value is “high in both directions with no evidence for significant efflux”. The “fold reduction of inhibitory activity in comparison to DSM265” value on Dog DHODH (dog enzyme) amounted to 2.2 fold. Also, the EC50 is 23 nM in data set [4]; 43 nM in data set [6] (read-out: EC50, 48 h growth assay (PRR)); 22 nM in data set [6] (read-out: unbound EC50). In [5] (rat, plasma), this molecule showed a half-life of roughly 5 h. Moreover, the Vd in data set [5] (rat, plasma, iv, 2 mg/kg) came to 0.8 L/kg. The same molecule displayed a clearance in data set [5] (rat, plasma, iv, 2 mg/kg) of 2.4 mL/min/kg. Besides, the Tmax in data set [5] (rat, plasma, po) fell in the range of 1.8 to 7.5 h. The molecule further registered a bioavailability in data set [5] (rat, plasma, po, 4.3 mg/kg) of roughly 80%. Moreover, the “fold increase of plasma AUC” value in data set [5] (rats, oral 4.3 to 53.7 mg/kg, for a 12-fold increase in dose) is 31 fold. At 20 µM the inhibition on CYP2D6 was 45%. The “sensitivity of P. vivax versus P. falciparum field isolates” value with P. vivax field isolates was “equivalent activity towards both species”. The “activity on Ca_1.2 channel” value on Ca_1.2 channel is given as “no activity”. In addition, the “lag time before killing began” value in [6] (10xEC50) came out at 48 h.
